Paper PMC12376879 (RSC Advances, 2025)

Target: human serum albumin (HSA) (Homo sapiens, UniProt P02768)
Test: Isothermal titration calorimetry with HSA
Format: binding
How it was run: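 HSA (60 μM) in the sample cell, titrated with test compound from the syringe. All solutions were in 5% DMSO in 20 mM phosphate buffer, pH 7.4, with the same solution in the reference cell. Concentrations were set by A280. The run was 19 injections (0.4 μl, then 18 × 2 μl) at 150 s intervals, stirring at 750 rpm. Ligand-into-buffer dilution heats were subtracted. Ka, n, ΔH and ΔS were fitted; ΔG was calculated from them.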

Sequence of human serum albumin (HSA) (P02768 25-609): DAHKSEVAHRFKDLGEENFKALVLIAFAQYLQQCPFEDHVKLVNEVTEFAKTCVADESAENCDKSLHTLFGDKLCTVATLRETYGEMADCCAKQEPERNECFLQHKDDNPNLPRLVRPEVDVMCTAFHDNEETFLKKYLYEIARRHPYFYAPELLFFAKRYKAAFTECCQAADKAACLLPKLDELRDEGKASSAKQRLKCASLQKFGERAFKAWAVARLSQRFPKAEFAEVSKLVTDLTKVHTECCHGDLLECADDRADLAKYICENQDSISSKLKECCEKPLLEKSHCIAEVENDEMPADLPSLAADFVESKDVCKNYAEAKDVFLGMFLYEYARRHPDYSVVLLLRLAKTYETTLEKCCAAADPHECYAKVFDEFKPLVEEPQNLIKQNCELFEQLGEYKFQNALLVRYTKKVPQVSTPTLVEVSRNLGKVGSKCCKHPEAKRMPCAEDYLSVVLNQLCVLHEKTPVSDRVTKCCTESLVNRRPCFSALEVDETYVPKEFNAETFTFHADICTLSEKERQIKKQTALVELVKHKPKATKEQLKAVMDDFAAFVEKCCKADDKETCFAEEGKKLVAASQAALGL

SMILES: Cc1ccnc2c1NC(=O)c1cccnc1N2C1CC1 [nevirapine]
- Enthalpy (ΔHm), ITC (298 K, HSA): -2.53 kcal/mol
- Gibbs free energy (ΔGm), ITC (298 K, HSA): -6.84 kcal/mol
- Stoichiometry (n), ITC (298 K, HSA): 0.9
- Entropy (ΔS) of binding to HSA (calculated from ITC results): +60.4 J K^−1 mol^−1
